Data published in ChEMBL document CHEMBL1255284, “Aspergillus section Fumigati: antifungal susceptibility patterns and sequence-based identification” (2008).
Converted amounts (≈) assume the structure as drawn.

What was measured:
Aspergillus lentulus [1] = experiment: Antimicrobial activity against Aspergillus lentulus isolate CNM-CM-1290 obtained from sputum of patient after 48 hrs by broth microdilution method; format: functional; details: isolate CNM-CM-1290, 48 h
Outline: (§1)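 CLSI M38-A broth microdilution with modifications: RPMI 1640 with L-glutamine, 2% glucose, buffered to pH 7 with 0.165 M MOPS. Inoculum of 1 × 10^5 to 5 × 10^5 CFU/ml from 3- to 5-day-old cultures. Incubated 35°C, 48 h, humid. Visual reading with a mirror. MIC is complete growth inhibition; echinocandin MEC is hyphal morphological alteration. Azoles 8 to 0.015 μg/ml; others 16 to 0.03 μg/ml.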

Neosartorya hiratsukae [2] = experiment: Antimicrobial activity against Neosartorya hiratsukae isolate CNM-CM-3305 obtained from skin of patient after 48 hrs by broth microdilution method; format: functional; details: Aspergillus hiratsukae, isolate CNM-CM-3305, 48 h; outline: as §1
[3] = test system: Neosartorya pseudofischeri; experiment: Antimicrobial activity against Neosartorya pseudofischeri isolate CNM-CM-3914 obtained from nail of patient after 48 hrs by broth microdilution method; format: functional; details: Aspergillus thermomutatus, isolate CNM-CM-3914, 48 h
Outline: (§2)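 CLSI M38-A broth microdilution with modifications: RPMI 1640 with L-glutamine, MOPS-buffered to pH 7, plus 2% glucose. Inoculum 1 × 10^5 to 5 × 10^5 CFU/ml from 3–5-day cultures. Incubated at 35°C for 48 h, humid. Read visually with a mirror. MIC = complete growth inhibition; echinocandin MEC = altered hyphal morphology. QC strain A. fumigatus ATCC 2004305.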

Aspergillus lentulus [4] = experiment: Antimicrobial activity against Aspergillus lentulus isolate CNM-CM-4415 obtained from sputum of patient after 48 hrs by broth microdilution method; format: functional; details: isolate CNM-CM-4415, 48 h; outline: as §1
Aspergillus lentulus [5] = experiment: Antimicrobial activity against Aspergillus lentulus isolate CNM-CM-3583 obtained from sputum of patient after 48 hrs by broth microdilution method; format: functional; details: isolate CNM-CM-3583, 48 h; outline: as §1
Aspergillus lentulus [6] = experiment: Antimicrobial activity against Aspergillus lentulus isolate CNM-CM-3537 obtained from sputum of patient after 48 hrs by broth microdilution method; format: functional; details: isolate CNM-CM-3537, 48 h; outline: as §1
Neosartorya hiratsukae [7] = experiment: Antimicrobial activity against Neosartorya hiratsukae isolate CNM-CM-3303 obtained from skin of patient after 48 hrs by broth microdilution method; format: functional; details: Aspergillus hiratsukae, isolate CNM-CM-3303, 48 h; outline: as §1
Aspergillus lentulus [8] = experiment: Antimicrobial activity against Aspergillus lentulus isolate CNM-CM-4420 obtained from nail of patient after 48 hrs by broth microdilution method; format: functional; details: isolate CNM-CM-4420, 48 h; outline: as §1
Aspergillus lentulus [9] = experiment: Antimicrobial activity against Aspergillus lentulus isolate CNM-CM-3134 obtained from sputum of patient after 48 hrs by broth microdilution method; format: functional; details: isolate CNM-CM-3134, 48 h; outline: as §1
[10] = test system: Neosartorya pseudofischeri; experiment: Antimicrobial activity against Neosartorya pseudofischeri isolate CNM-CM-2270 obtained from sputum of patient after 48 hrs by broth microdilution method; format: functional; details: Aspergillus thermomutatus, isolate CNM-CM-2270, 48 h; outline: as §2
[11] = test system: Neosartorya pseudofischeri; experiment: Antimicrobial activity against Neosartorya pseudofischeri isolate CNM-CM-4060 obtained from sputum of patient after 48 hrs by broth microdilution method; format: functional; details: Aspergillus thermomutatus; outline: as §2
[12] = test system: Aspergillus fumisynnematus; experiment: Antimicrobial activity against Aspergillus fumisynnematus isolate CNM-CM-4063 obtained from bronchoalveolar aspirate of patient after 48 hrs by broth microdilution method; format: functional; details: isolate CNM-CM-4063, Lung; outline: as §1
Aspergillus viridinutans [13] = experiment: Antimicrobial activity against Aspergillus viridinutans isolate CNM-CM-4518 obtained from nail of patient after 48 hrs by broth microdilution method; format: functional; details: isolate CNM-CM-4518, 48 h; outline: as §1
[14] = test system: Neosartorya pseudofischeri; experiment: Antimicrobial activity against Neosartorya pseudofischeri isolate CNM-CM-3769 obtained from sputum of patient after 48 hrs by broth microdilution method; format: functional; details: Aspergillus thermomutatus; outline: as §2
Neosartorya hiratsukae [15] = experiment: Antimicrobial activity against Neosartorya hiratsukae isolate CNM-CM-3764 obtained from oropharyngeal exudate of patient after 48 hrs by broth microdilution method; format: functional; details: Aspergillus hiratsukae, isolate CNM-CM-3764, 48 h; outline: as §1
Aspergillus lentulus [16] = experiment: Antimicrobial activity against Aspergillus lentulus isolate CNM-CM-4426 obtained from sputum of patient after 48 hrs by broth microdilution method; format: functional; details: isolate CNM-CM-4426, 48 h; outline: as §1
Aspergillus fumigatus = experiment: Antimicrobial activity against Aspergillus fumigatus ATCC 2004305 after 48 hrs by broth microdilution method; format: functional; details: ATCC 2004305, 48 h
Aspergillus lentulus [17] = experiment: Antimicrobial activity against Aspergillus lentulus isolate CNM-CM-4370 obtained from sputum of patient after 48 hrs by broth microdilution method; format: functional; details: isolate CNM-CM-4370, 48 h; outline: as §1
Aspergillus lentulus [18] = experiment: Antimicrobial activity against Aspergillus lentulus isolate CNM-CM-3364 obtained from bronchoalveolar lavage fluid of patient after 48 hrs by broth microdilution method; format: functional; details: isolate CNM-CM-3364, Lung; outline: as §1
Neosartorya hiratsukae [19] = experiment: Antimicrobial activity against Neosartorya hiratsukae isolate CNM-CM-3740 obtained from oropharyngeal exudate of patient after 48 hrs by broth microdilution method; format: functional; details: Aspergillus hiratsukae, isolate CNM-CM-3740, 48 h; outline: as §1
Aspergillus lentulus [20] = experiment: Antimicrobial activity against Aspergillus lentulus isolate CNM-CM-3599 obtained from sputum of patient after 48 hrs by broth microdilution method; format: functional; details: isolate CNM-CM-3599, 48 h; outline: as §1
Aspergillus viridinutans [21] = experiment: Antimicrobial activity against Aspergillus viridinutans isolate CNM-CM-3147 obtained from oropharyngeal exudate of patient after 48 hrs by broth microdilution method; format: functional; details: isolate CNM-CM-3147, 48 h; outline: as §1
Aspergillus lentulus [22] = experiment: Antimicrobial activity against Aspergillus lentulus isolate CNM-CM-4387 obtained from sputum of patient after 48 hrs by broth microdilution method; format: functional; details: isolate CNM-CM-4387, 48 h; outline: as §1
Aspergillus lentulus [23] = experiment: Antimicrobial activity against Aspergillus lentulus isolate CNM-CM-4330 obtained from sputum of patient after 48 hrs by broth microdilution method; format: functional; details: isolate CNM-CM-4330, 48 h; outline: as §1
Neosartorya hiratsukae [24] = experiment: Antimicrobial activity against Neosartorya hiratsukae isolate CNM-CM-4328 obtained from cornea of patient after 48 hrs by broth microdilution method; format: functional; details: Aspergillus hiratsukae, isolate CNM-CM-4328, Cornea; outline: as §1
Aspergillus lentulus [25] = experiment: Antimicrobial activity against Aspergillus lentulus isolate CNM-CM-4428 obtained from skin of patient after 48 hrs by broth microdilution method; format: functional; details: isolate CNM-CM-4428, 48 h; outline: as §1
[26] = test system: Aspergillus fumigatiaffinis; experiment: Antimicrobial activity against Aspergillus fumigatiaffinis isolate CNM-CM-2280 obtained from sputum of patient after 48 hrs by broth microdilution method; details: isolate CNM-CM-2280, 48 h
[27] = test system: Aspergillus fumigatiaffinis; experiment: Antimicrobial activity against Aspergillus fumigatiaffinis isolate CNM-CM-3227 obtained from bronchoalveolar lavage fluid of patient after 48 hrs by broth microdilution method; details: isolate CNM-CM-3227, Lung
Aspergillus lentulus [28] = experiment: Antimicrobial activity against Aspergillus lentulus isolate CNM-CM-3538 obtained from sputum of patient after 48 hrs by broth microdilution method; format: functional; details: isolate CNM-CM-3538, 48 h; outline: as §1

CC[C@@H]([C@H](C)O)n1ncn(-c2ccc(N3CCN(c4ccc(OC[C@@H]5CO[C@@](Cn6cncn6)(c6ccc(F)cc6F)C5)cc4)CC3)cc2)c1=O [POSACONAZOLE]
MIC (Aspergillus lentulus [1]): 0.4 µg/mL (≈ 0.571 µM) | MIC (Neosartorya hiratsukae [2]): 0.045 µg/mL (≈ 0.0642 µM) | MIC [3]: 0.5 µg/mL (≈ 0.713 µM) | MIC (Aspergillus lentulus [4]): 0.33 µg/mL (≈ 0.471 µM) | MIC (Aspergillus lentulus [5]): 0.25 µg/mL (≈ 0.357 µM) | MIC (Aspergillus lentulus [6]): 0.28 µg/mL (≈ 0.4 µM) | MIC (Neosartorya hiratsukae [7]): 0.06 µg/mL (≈ 0.0856 µM) | MIC (Aspergillus lentulus [8]): 0.33 µg/mL (≈ 0.471 µM) | MIC (Aspergillus lentulus [9]): 0.56 µg/mL (≈ 0.799 µM) | MIC [10]: 0.31 µg/mL (≈ 0.442 µM) | MIC [11]: 0.29 µg/mL (≈ 0.414 µM) | MIC [12]: 0.12 µg/mL (≈ 0.171 µM) | MIC (Aspergillus viridinutans [13]): 0.25 µg/mL (≈ 0.357 µM) | MIC [14]: 0.25 µg/mL (≈ 0.357 µM) | MIC (Neosartorya hiratsukae [15]): 0.16 µg/mL (≈ 0.228 µM) | MIC (Aspergillus lentulus [16]): 0.2 µg/mL (≈ 0.285 µM) | MIC (Aspergillus fumigatus): 0.03 µg/mL (≈ 0.0428 µM) | MIC (Aspergillus lentulus [17]): 0.18 µg/mL (≈ 0.257 µM) | MIC (Aspergillus lentulus [18]): 2 µg/mL (≈ 2.85 µM) | MIC (Neosartorya hiratsukae [19]): 0.1 µg/mL (≈ 0.143 µM) | MIC (Aspergillus lentulus [20]): 0.5 µg/mL (≈ 0.713 µM) | MIC (Aspergillus viridinutans [21]): 0.41 µg/mL (≈ 0.585 µM) | MIC (Aspergillus lentulus [22]): 0.25 µg/mL (≈ 0.357 µM) | MIC (Aspergillus lentulus [23]): 0.12 µg/mL (≈ 0.171 µM) | MIC (Neosartorya hiratsukae [24]): 0.09 µg/mL (≈ 0.128 µM) | MIC (Aspergillus lentulus [25]): 0.62 µg/mL (≈ 0.885 µM) | MIC [26]: 1.16 µg/mL (≈ 1.66 µM) | MIC [27]: 0.625 µg/mL (≈ 0.892 µM) | MIC (Aspergillus lentulus [28]): 0.75 µg/mL (≈ 1.07 µM)
